# High-throughput results as filed in PubChem.
# TRPC4 inh: TRPC4 (mouse) channel inhibition; Q9QUQ5; HEK293 TRPC4beta/mu-opioid, DAMGO-evoked Fluo4 calcium flux; hits give low values; B-score at 10 µM; 0.39% of 300,000 active; AID 2247;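 active = B-score over 3 SD under the library average, no early fluorescence shift, positive overall ratio signal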
#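 Material: HEK293 cells with stable TRPC4beta plus mu-opioid receptor expression; probe or stimulus: DAMGO in two steps, submaximal then maximal; technique: Fluo4 calcium fluorescence by kinetic imaging, 5 s 1 Hz baseline; measure: integrated fluorescence ratio relative to baseline, converted to per-well B score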
# TRPC6 inhibitor: blocks the mouse TRPC6 cation channel; 1.1% of 310,000 active; AID 2553; B-score at 10 µM; HEK293-TRPC6, membrane potential dye, ACh-evoked depolarization; hits give low values;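 active = B-score under library mean minus 3 SD, initial fluorescence not abnormally high, positive integrated signal ratio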;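 note: B-score derived from integrated fluorescence ratio over the kinetic read; more negative B-score means stronger inhibition of depolarization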
# Target sequence (Q61143 whole entry, looked up): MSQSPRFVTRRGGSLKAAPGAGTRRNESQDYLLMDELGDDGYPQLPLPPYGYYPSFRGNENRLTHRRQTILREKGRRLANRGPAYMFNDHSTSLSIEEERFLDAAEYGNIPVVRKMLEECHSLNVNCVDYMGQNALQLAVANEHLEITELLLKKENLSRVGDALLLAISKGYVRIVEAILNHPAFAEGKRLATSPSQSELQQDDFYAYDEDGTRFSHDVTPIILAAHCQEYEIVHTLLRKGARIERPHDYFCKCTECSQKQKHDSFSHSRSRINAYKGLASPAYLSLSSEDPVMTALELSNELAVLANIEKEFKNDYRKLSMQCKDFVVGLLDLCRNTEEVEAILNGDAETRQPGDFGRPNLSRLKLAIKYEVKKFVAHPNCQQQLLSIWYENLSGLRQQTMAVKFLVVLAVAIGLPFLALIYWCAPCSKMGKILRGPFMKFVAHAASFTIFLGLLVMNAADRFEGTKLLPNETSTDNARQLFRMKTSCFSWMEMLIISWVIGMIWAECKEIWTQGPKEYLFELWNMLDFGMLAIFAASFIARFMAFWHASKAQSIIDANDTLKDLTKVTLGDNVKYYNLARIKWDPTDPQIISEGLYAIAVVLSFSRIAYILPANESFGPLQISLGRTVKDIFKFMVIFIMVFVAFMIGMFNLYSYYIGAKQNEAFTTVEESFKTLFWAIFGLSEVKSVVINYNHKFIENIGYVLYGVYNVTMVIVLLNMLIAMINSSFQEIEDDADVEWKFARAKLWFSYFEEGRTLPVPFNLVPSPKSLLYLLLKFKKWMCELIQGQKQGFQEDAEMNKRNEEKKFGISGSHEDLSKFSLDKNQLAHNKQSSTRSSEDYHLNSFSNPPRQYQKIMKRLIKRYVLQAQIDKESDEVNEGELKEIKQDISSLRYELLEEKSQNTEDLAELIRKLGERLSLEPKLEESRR
# TRPC4 act: opens the mouse TRPC4 cation channel | Q9QUQ5 | HEK293 TRPC4beta/mu-opioid, Fluo4 calcium fluorescence; hits give high values | B-score at 10 µM | 0.49% of 310,000 active | AID 2237;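 active = B-score above 5 SD of library B-scores, and initial fluorescence ratio not above library mean plus 5 SD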;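 note: positive B-score marks a calcium rise read as TRPC4 activation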
#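 Assay system: HEK293 stable line with TRPC4beta plus mu-opioid receptor; schedule: 45 min room-temperature Fluo4 loading, 110 s read; technique: kinetic Fluo4 calcium fluorescence; evaluation: integrated baseline-normalised fluorescence ratio, converted to per-well B score; controls: buffer (low) and maximal DAMGO (high)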
# TRPC4 potent: TRPC4 (mouse) allosteric potentiation. Q9QUQ5. HEK293 TRPC4beta/mu-opioid, DAMGO EC20, Fluo-4 Ca2+ flux; hits give high values. B-score at 10 µM. 0.42% of 310,000 active. AID 2227;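 active = B-score of calcium response area above 5 SD of library B-scores, with initial fluorescence ratio within 5 SD of library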;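 note: B-score of integrated fluorescence ratio over time as area under calcium response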
# TRPC6 activator: activators of mouse TRPC6 channel; HEK293-TRPC6 membrane potential dye fluorescence; hits give high values; 0.13% of 310,000 active; AID 2550; B-score at 10 µM;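 active = B-score of the integrated fluorescence ratio above library mean plus 3 SD, and starting fluorescence ratio within library mean plus 5 SD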;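 note: higher score means more depolarization so channel activation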
# TRPC4 spec 2: mouse TRPC4 off-target activity of TRPC6 inhibitors, second screen; shares compounds with TRPC6 inhibitor; HEK293 TRPC4/MOR, membrane potential dye fluorescence; channel activated by saturating DAMGO dose; inhibition, % at 10 µM; 42% of 920 active;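 active = compounds whose fluorescence signal differed from control wells by over 3 SD, either direction, in both duplicate plates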
# TRPC4 spec: selectivity of TRPC6 inhibitors: effect on mouse TRPC4; shares compounds with TRPC6 inhibitor; activity change, negative = inhibition, % at 10 µM; HEK293 TRPC4/mu-opioid, membrane potential fluorescence; 61% of 920 active;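 active = rise or fall in signal beyond 3 SD of buffer-only wells in both replicate plates, either sign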;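 note: integrated kinetic ratio of fluorescence range over baseline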
# HEK293 MPD ctr 2-1: second check of TRPC6 inhibitor effects in parental HEK293 cells; parental HEK293 membrane potential dye fluorescence; maximal acetylcholine challenge after compound addition; shares compounds with TRPC6 inhibitor; signal change vs control, % at 10 µM; 31% of 920 active; AID 2779;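 active = membrane potential signal moving either way by over 3 SD of the maximum-effect control, in both duplicate plates, meaning non-specific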
# HEK293 MPD ctr-1: parental HEK293 nonspecific activity of TRPC6 inhibitors. membrane potential signal change, % at 10 µM. parental HEK293 membrane potential dye fluorescence. shares compounds with TRPC6 inhibitor. AID 2780. 60% of 920 active;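 active = membrane potential signal shifting up or down by more than 3 SD of buffer-only wells, on both duplicate plates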
# HEK293 MPD ctr-2: counter-screen for TRPC6 modulators: effect in parental HEK293 cells. shares compounds with TRPC6 inhibitor. membrane potential dye fluorescence. membrane potential signal change, % at 10 µM. 51% of 2,400 active. AID 488924;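 active = membrane potential signal moves up or down beyond 5 SD from buffer-only wells, on both duplicate plates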
# HEK293 MPD ctr 2-2: second check of TRPC6 modulator effects in parental HEK293 cells; membrane potential dye fluorescence; after compound, maximal acetylcholine stimulation; shares compounds with TRPC6 inhibitor; inhibition, % at 10 µM; AID 488926; 14% of 2,400 active;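 active = membrane potential signal drops by more than 5 SD from the mean control signal, in both duplicate plates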;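 note: plate controls were acetylcholine ECmax control wells for no effect and buffer only wells for full effect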
# TRPC4 ctr mod: selectivity of TRPC6 modulators against mouse TRPC4; AID 488927; 69% of 2,400 active; shares compounds with TRPC6 inhibitor; percent change from control (negative = decrease, positive = increase), % at 10 µM; HEK293 TRPC4/mu-opioid, membrane potential fluorescence;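 active = membrane potential signal moved up or down beyond 5 SD of buffer control wells, in both duplicate plates, actives on both sides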;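 note: plate controls were assay buffer wells for no effect and DAMGO maximal-effect wells for full effect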
# TRPC4/MOR inh 2: mouse TRPC4 off-target activity of TRPC6 modulators, second screen; shares compounds with TRPC6 inhibitor; HEK293 TRPC4/mu-opioid, membrane potential dye fluorescence; stimulated with maximal-effect DAMGO; inhibition, % at 10 µM; 55% of 2,400 active;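 active = drop in membrane potential signal beyond 5 SD of the control wells in both duplicate plates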;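 note: TRPC4 counter screen for TRPC6 hits run under conditions tuned for TRPC6 not TRPC4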
# TRPC6 block conf: mouse TRPC6 inhibitor confirmation; shares compounds with TRPC6 inhibitor; 43% of 3,300 active; inhibition, % at 10 µM; HEK293-TRPC6, membrane potential dye, ACh-evoked depolarization;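 active = fluorescence ratio falls more than 5 SD below the full-stimulation control mean, in both duplicate runs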;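 note: integrated fluorescence ratio of peak minus minimum over baseline after agonist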
# TRPC6 act confirm: confirmation of mouse TRPC6 activators. AID 488961. 11% of 2,800 active. HEK293-TRPC6 membrane potential dye fluorescence, FDSS. shares compounds with TRPC6 inhibitor. activation, % at 10 µM;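 active = ratio signal rise beyond 5 SD above unstimulated control wells' mean, seen in both duplicate runs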;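 note: plate controls were buffer EC0 wells for no effect and acetylcholine ECmax response for full effect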
# * marks the source's active call; other numbers are inactive results; i = inactive; / = no result given. Compounds with a hit are over-represented: about 2.3% of the library has one in this group of screens.
SMILES,TRPC4 inh,TRPC6 inhibitor,TRPC4 act,TRPC4 potent,TRPC6 activator,HEK293 MPD ctr-2,HEK293 MPD ctr 2-2,TRPC4 ctr mod,TRPC4/MOR inh 2,TRPC6 block conf,others
CCN(CCO)c1ccc(N=Cc2c(O)n(C)c(=S)[nH]c2=O)cc1,i,-7.5*,i,i,23*,162%*,i,26%*,i,36%*,TRPC6 act confirm=54%*
CC(C)COP(=O)(OCC(C)C)C(O)c1cccnc1 (stereo not given),i,i,i,i,i,/,/,/,/,/,
CN(C)CCSC1c2ccccc2CSc2ccccc21 (stereo not given),i,-6.2*,i,i,i,i,78%*,11%*,50%*,74%*,
O=[N+]([O-])c1cnc[nH]1,i,i,i,i,i,/,/,/,/,/,
CN1CCN(CCOC2c3ccccc3CSc3ccc(Cl)cc32)CC1 (stereo not given),i,i,i,i,i,/,/,/,/,/,
O=C(NCc1cccnc1)C(Cl)(Cl)Cl,i,i,i,i,i,/,/,/,/,/,
Oc1ccccc1-[n+]1c(-c2ccccc2)cc(-c2ccccc2)c(O)c1-c1ccccc1,i,i,i,i,i,/,/,/,/,/,
CCOC(C(=O)OCCC[N+](C)(CC)CC)(c1ccccc1)c1ccccc1,i,i,i,i,i,/,/,/,/,/,
CN1CCN(c2nc(N(C)C)oc(=O)c2C#N)CC1,i,i,i,i,i,/,/,/,/,/,
Cc1ccn2nc(S(=O)(=O)Nc3c(F)cccc3F)nc2n1,i,i,i,i,i,/,/,/,/,/,
Cc1cc(OC(=O)N(C)C)n(-c2ccccc2)n1,i,i,i,i,i,/,/,/,/,/,
C/C=C1/CC(C)C(C)(O)C(=O)OCC2CCN3CCC(OC1=O)C23 (stereo not given),i,-6.2*,i,i,i,i,81%*,18%*,i,78%*,TRPC6 act confirm=i
C[N+]12CCC(CC1)C(C(O)(c1ccccc1)c1cccs1)C2 (stereo not given),i,-5.7*,i,i,i,i,i,i,i,55%*,TRPC6 act confirm=i
CN1CCN(c2c(F)cc([N+](=O)[O-])c(N)c2Br)CC1,i,i,i,i,i,/,/,/,/,/,
CCOc1cc2c(cc1OCC)-n1cccc1C(c1ccc(OC(F)F)cc1)NC2 (stereo not given),i,i,i,i,i,/,/,/,/,/,
CC(Cc1ccccc1)NC(=O)Cc1ccc(N(C)C)cc1 (stereo not given),i,i,i,i,i,/,/,/,/,/,
Clc1ccc2sc(C3CCNCC3)nc2c1,i,-6*,187*,i,i,i,i,47%*,52%*,i,TRPC6 act confirm=i
Clc1cccc(N2CCNCC2)n1,i,i,i,i,i,/,/,/,/,/,
O=[N+]([O-])c1ccccc1-c1cc(-c2ccccc2)cc(-c2ccccc2)[n+]1Cc1ccccc1Cl,i,-5.7*,i,i,i,i,i,-8.5%*,i,i,TRPC6 act confirm=i
COc1ccc(C(C)=O)cc1CC(C(=O)c1ccccc1)N(C)C (stereo not given),i,i,i,i,i,/,/,/,/,/,
CCn1c(C)c(C(=O)Nc2ccc(OC)cc2)c2cc(OC)ccc21,i,i,i,i,i,/,/,/,/,/,
CC(C)CNc1c2c(nc3ccccc13)CCC2,i,i,i,i,i,/,/,/,/,/,
COc1ccc(C(=O)C2CCCN(Cc3cccc(C)n3)C2)c(OC)c1 (stereo not given),i,-6.4*,i,i,i,i,i,9.5%*,i,i,
OCCNc1c2c(nc3ccccc13)CCCC2,i,-6.7*,i,i,i,/,/,/,/,i,TRPC4 spec 2=i;TRPC4 spec=-23%*;HEK293 MPD ctr 2-1=i;HEK293 MPD ctr-1=-362%*;TRPC6 act confirm=i
CN1CCN(c2cccc3c2C(=O)c2ccccc2C3=O)CC1,i,-18*,i,17*,i,-288%*,82%*,-53%*,72%*,80%*,TRPC6 act confirm=i
SMILES,TRPC4 inh,TRPC6 inhibitor,TRPC4 act,TRPC4 potent,TRPC6 activator,HEK293 MPD ctr-2,HEK293 MPD ctr 2-2,TRPC4 ctr mod,TRPC4/MOR inh 2,TRPC6 block conf,others
COc1ccc(Cc2c(O)[nH]c(=O)[nH]c2=O)c(OC)c1,i,i,i,i,16*,i,i,i,i,i,TRPC6 act confirm=i
O=[N+]([O-])c1cc(F)c(N2CCCC2)cc1N1CCNCC1,i,-6.9*,i,i,i,/,/,/,/,i,TRPC4 spec 2=48%*;TRPC4 spec=-29%*;HEK293 MPD ctr 2-1=i;HEK293 MPD ctr-1=-399%*;TRPC6 act confirm=i
O=C(O)C1=CC2c3ccccc3C1c1ccccc12,i,i,i,i,i,/,/,/,/,/,
OC(c1cccc(Cl)c1)(c1cccc(Cl)c1)C1CN2CCC1CC2 (stereo not given),i,-8*,i,i,i,i,i,10%*,i,70%*,TRPC6 act confirm=i
CCNc1cc(N2CCN(C)CC2)ccc1[N+](=O)[O-],i,i,i,i,i,/,/,/,/,/,
CN1C(=O)/C(=C\c2ccc(N3CCCCC3)o2)C(=O)NC1=S,i,i,i,i,i,/,/,/,/,/,
COc1ccc(-c2cc(C(F)(F)F)n3nc(C(=O)N4CCC5(CC4)OCCO5)cc3n2)cc1OC,i,i,i,i,i,/,/,/,/,/,
